# Measured values reported in ChEMBL document CHEMBL1255564, “A novel series of positive modulators of the AMPA receptor: discovery and structure based hit-to-lead studies” (Bioorg Med Chem Lett, 2010).
# How the values were obtained:
# [1] = […]
# How it was run: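 Cells washed in low-Ca buffer (pH 7.4, 2 mM CaCl₂) with 0.625 mM probenecid. Glutamate ± compound added in 20 mM CaCl₂ buffer. Ca²⁺ fluorescence read; pEC50 is the mean of two experiments run in duplicate.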
# [2] = Permeability from basolateral to apical side of human Caco-2 cells; assay type: ADME, cell-based; conditions: read-out: permeability
# [3] = Permeability from apical to basolateral side of human Caco-2 cells; assay type: ADME, cell-based; conditions: read-out: permeability
# [4] = Intrinsic clearance in human liver microsomes; assay type: ADME, Microsome
# [5] = Volume of distribution at steady state in Wistar rat at 2 mg/kg, iv; assay type: ADME, organism-based; design: dose 2 mg/kg, route intravenous; conditions: in vivo, read-out: Vdss
# [6] = Clearance in Wistar rat at 2 mg/kg, iv; assay type: ADME, organism-based; design: dose 2 mg/kg, route intravenous; conditions: in vivo
# [7] = Intrinsic clearance in rat liver microsomes; assay type: ADME, Microsome
# [8] = Half life in Wistar rat at 2 mg/kg, iv; assay type: ADME, organism-based; design: dose 2 mg/kg, route intravenous; conditions: in vivo
# [9] = Aqueous solubility of the compound; assay type: physicochemical
pEC50 [1],other results,SMILES
6.6,–,O=C(Cn1nc(C(F)(F)F)c2c1CCCC2)Nc1sc2c(c1C(=O)N[C@@H]1CCNC1)CCCC2
6.7,–,NC(=O)c1c(NC(=O)Cn2nc(C(F)(F)F)c3c2CCCC3)sc2c1CCCC2
5.2,–,CN(C)CCNC(=O)c1c(NC(=O)Cn2nc(C(F)(F)F)c3c2CCCC3)sc2c1CCCC2
6.4,Papp B→A [2]: 5.5 ×10⁻⁶ cm/s; Papp A→B [3]: 3.4 ×10⁻⁶ cm/s; microsomal CLint [4]: 17 µL/min/mg; Vd [5]: 3.8 L/kg; clearance [6]: 21 mL/min/kg; microsomal CLint [7]: 77 µL/min/mg; half-life [8]: 3.2 h,NCCCNC(=O)c1c(NC(=O)Cn2nc(C(F)(F)F)c3c2CCCC3)sc2c1CCCC2
5.8,–,O=C(Cn1nc(C(F)(F)F)c2c1CCCC2)Nc1sc2c(c1C(=O)N[C@H]1CCNC1)CCCC2
5.5,–,NC(=O)c1c(CO)csc1NC(=O)Cn1nc(C(F)(F)F)c2c1CCCC2
5.3,–,NC(=O)c1c(NC(=O)Cn2ccc(C(F)(F)F)n2)sc2c1CCCC2
5.8,microsomal CLint [4]: 174 µL/min/mg; solubility [9]: < 1 µg/mL; microsomal CLint [7]: 200 µL/min/mg,NC(=O)c1c(NC(=O)Cn2nc(C(F)(F)F)cc2C(F)(F)F)sc2c1CCCC2
6.4,microsomal CLint [7]: 91 µL/min/mg,NC(=O)c1c(NC(=O)Cn2nc(C(F)(F)F)c3cnccc32)sc2c1CCCC2
< 4.5,–,Cc1cc(C)n(CC(=O)Nc2sc3c(c2C(N)=O)CCCC3)n1
< 4.5,–,NC(=O)c1c(NC(=O)Cn2c(C(F)(F)F)nc3ccccc32)sc2c1CCCC2
6.5,–,CCNC(=O)c1c(NC(=O)Cn2nc(C(F)(F)F)c3c2CCCC3)sc2c1CCCC2
6.2,–,O=C(Cn1nc(C(F)(F)F)c2c1CCCC2)Nc1sc2c(c1C(=O)NC1CC1)CCCC2
5.7,–,CNCCNC(=O)c1c(NC(=O)Cn2nc(C(F)(F)F)c3c2CCCC3)sc2c1CCCC2
5.9,–,NCCCCNC(=O)c1c(NC(=O)Cn2nc(C(F)(F)F)c3c2CCCC3)sc2c1CCCC2
5.8,–,NCCNC(=O)c1c(NC(=O)Cn2nc(C(F)(F)F)c3c2CCCC3)sc2c1CCCC2
7.3,–,O=C(Cn1nc(C(F)(F)F)c2c1CCCC2)Nc1sc2c(c1C(=O)NCCO)CCCC2
7,–,CS(=O)(=O)NCCNC(=O)c1c(NC(=O)Cn2nc(C(F)(F)F)c3c2CCCC3)sc2c1CCCC2
6.5,–,O=C(Cn1nc(C(F)(F)F)c2c1CCCC2)Nc1sc2c(c1C(=O)NC1CNC1)CCCC2
6.2,–,O=C(Cn1nc(C(F)(F)F)c2c1CCCC2)Nc1sc2c(c1C(=O)NCC1CNC1)CCCC2
5.2,solubility [9]: 10 µg/mL,NC(=O)c1ccsc1NC(=O)Cn1nc(C(F)(F)F)c2c1CCCC2
6.1,–,Cc1sc(NC(=O)Cn2nc(C(F)(F)F)c3c2CCCC3)c(C(N)=O)c1C
6.2,–,CCc1c(C)sc(NC(=O)Cn2nc(C(F)(F)F)c3c2CCCC3)c1C(N)=O
6.7,microsomal CLint [4]: > 270 µL/min/mg,NC(=O)c1c(NC(=O)Cn2nc(C(F)(F)F)c3c2CCCC3)sc2c1CCOC2
5.3,–,NC(=O)c1c(NC(=O)Cn2nc(C(F)(F)F)c3c2CCCC3)sc2c1CCNC2
